NR2E3 ag-1 = inhibitors of NR2E3-RetCOR corepressor binding, primary screen, NR2E3 agonist project, biochemical, TR-FRET, GST-NR2E3, biotin-RetCOR. 1536-well. AID 2300, 2010. hit rate 0.12% among 320,000. Photoreceptor-specific nuclear receptor (Homo sapiens), Q9Y5X4. inhibition of corepressor binding, % at 4.78 µM;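 active = percent inhibition above the cutoff of mean plus 3 SD of all tested compounds, set per screening campaign, cut at about 20% in these data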;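 also: 0% = DMSO wells and 100% = biotin wells as full block of FRET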
Target sequence (Q9Y5X4 whole entry, looked up): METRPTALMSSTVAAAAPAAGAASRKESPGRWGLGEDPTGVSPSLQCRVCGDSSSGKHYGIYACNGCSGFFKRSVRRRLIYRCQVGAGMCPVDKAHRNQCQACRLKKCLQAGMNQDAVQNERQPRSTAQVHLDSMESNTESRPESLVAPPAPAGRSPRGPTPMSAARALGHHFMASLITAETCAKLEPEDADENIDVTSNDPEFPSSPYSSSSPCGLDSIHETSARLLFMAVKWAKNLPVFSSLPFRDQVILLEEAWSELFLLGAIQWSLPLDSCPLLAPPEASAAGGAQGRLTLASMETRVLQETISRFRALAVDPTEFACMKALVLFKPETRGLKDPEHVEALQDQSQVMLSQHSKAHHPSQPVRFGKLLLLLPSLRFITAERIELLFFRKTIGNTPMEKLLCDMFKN
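Test system – NR2E3–RetCOR corepressor complex · Quantity – NR2E3 fusion 1.35 nM · Buffer or medium – Tris pH 7.5 · Incubation – Compound–protein incubation for 5 h at 4 °C · Technique – TR-FRET, Eu(K)-anti-GST donor, streptavidin-D2 acceptor, ex 340, em 617/671 nm · Evaluation – percent inhibition of 671/617 nm emission ratio versus biotin and DMSO controls · Plate – 1536-well format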
Rev-erbA mod = modulators of Rev-erb alpha DNA binding, primary screen, biochemical, FITC-DNA, fluorescence polarization, uHTS. Nuclear receptor subfamily 1 group D member 1 (Homo sapiens), P20393. Rev-erbα–FITC-DNA binding, 90 min. activity, % at 10 µM. hit rate 0.79% among 370,000. AID 1259318, 2017;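 active = activity above about 14%, limit read from the data; passing the limit was not always enough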;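 also: 0% = DMSO wells with 35 nM protein and 100% = DMSO wells with 750 nM protein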
PG9 binder = binders of HIV-1 gp120 antibody PG9, primary screen, biochemical, TR-FRET; inhibition, % at 6.7 µM; hit rate 0.43% among 360,000; TR-FRET gp120-PG9 antibody binding; in the data active = inhibition above about 8.5%
NR2E3 ag-2 = NR2E3 agonists in two-hybrid cells, primary screen, cell-based, luminescence, CHO-S, Gal4-NCOR/VP16-NR2E3; hit rate 0.35% among 360,000; inhibition of corepressor binding, % at 3.98 µM; Photoreceptor-specific nuclear receptor (Homo sapiens), Q9Y5X4; luciferase; AID 602229, 2012;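 active = inhibition above the mean of all tested compounds plus 3 SD, cut at about 70% in these data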;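 also: 0% = DMSO with NR2E3 transfected cells and 100% = cells lacking NR2E3 construct; higher means lower luciferase signal from less NR2E3 corepressor binding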
PG9 binder conf = binders of anti-gp120 antibody PG9, confirmation, biochemical, TR-FRET; shares compounds with PG9 binder; TR-FRET PG9 antibody binding; inhibition, % at 6.7 µM; hit rate 90% among 1,500; AID 651571, 2012; in the data active = inhibition above about 9%
PGV04 counter = binders of control antibody PGV04, counter-screen for PG9 antibody binder project, biochemical, TR-FRET, distinct HIV envelope site | shares compounds with PG9 binder | TR-FRET PGV04 antibody-gp120 binding | inhibition, % at 6.7 µM | hit rate 95% among 1,500 | AID 651604, 2012; in the data active = inhibition above about 9.5%
Starred values were filed as active, the others as inactive; / = no result shown. In the library only some 1.4% were active in any assay of this set; here they are far more common.

SMILES	NR2E3 ag-1	Rev-erbA mod	PG9 binder	NR2E3 ag-2	PG9 binder conf	PGV04 counter
CCCN1CNC(=S)N(c2ccc(C)cc2C)C1	-1	-2	-1	-10	/	/
O=C(NCCc1c[nH]c2ccccc12)OCc1cn(Cc2cccc(Cl)c2)nn1	/	3	/	/	/	/
CSCCC(Nc1ncnc2ccc(Br)cc12)C(=O)O (centres undefined)	13	2	13*	3	20*	20*
Cc1ccc(C(=O)C2=C(O)C(=O)N(c3ncccn3)C2c2ccccc2F)o1 (centres undefined)	6	-1	14*	1	25*	32*
COc1ccc2c(c1)CCC1(C)CC(=O)C(Br)=C21 (centres undefined)	/	11	14*	-17	24*	47*
CCOC(=O)c1[nH]c2ccc(OC)cc2c1NC(=S)N1CCN(c2ccccn2)CC1	-5	-1	1	-8	/	/
N#Cc1c(-c2ccccc2)c(C#N)c2nc3ccccc3n2c1N	-16	1	8.8*	34	18*	24*
Cc1cc(SCCC(=O)O)nc2ccccc12	3	-2	5	5	/	/
CCN(c1ccc(F)cc1)S(=O)(=O)c1ccc2[nH]cc(C(=O)NCCCN3CCOCC3)c(=O)c2c1	0	1	1	-13	/	/
COc1ccccc1NC(=O)c1ccc(NC(=O)Cc2n[nH]c(=O)c3ccccc23)cc1	4	4	11*	-10	12*	18*
CON(C)S(=O)(=O)c1ccc2c(c1)N(Cc1ccc(C)cc1)C(=O)C1CCCN21 (centres undefined)	7	12	10*	-13	19*	27*
O=C(O)c1ccccc1NC(=S)NC(=O)c1sc2ccccc2c1Cl	5	8	9.8*	-61	17*	19*
Cc1ccc(C(=O)Nc2nnc(NC(=S)Nc3ccccc3)s2)cc1	4	14	12*	-111	16*	20*
COc1ccc(C(=O)Nc2cc(-c3ccc(C)cc3)no2)cc1	/	-2	14*	-26	15*	18*
O=C(O)CCSc1ccc2ccccc2n1	15	-3	18*	-47	19*	20*
Cc1ccccc1C(=O)Nc1nnc(S(=O)(=O)N2CCCCC2)s1	11	-4	24*	-11	32*	40*
O=C(/C=C/c1ccccc1Cl)N(Cc1ccccc1)C1CCS(=O)(=O)C1 (centres undefined)	7	-7	-1	-39	/	/
COc1cc(OC)cc(C(=O)NCCNc2nc3cc(C)cc(C)c3cc2C#N)c1	6	0	20*	-6	9.0*	23*
Cc1cccc(N(Cc2ccccc2)C(=O)Cc2ccc(S(=O)(=O)N3CCOCC3)s2)c1	1	0	2	-13	/	/
O=C(CSc1nc2nc(-c3cccs3)cc(C(F)(F)F)c2c(=O)[nH]1)Nc1ccc(F)c(F)c1	10	-7	17*	-13	20*	28*
CN(c1cccc(NC(=O)CN(c2cccc(F)c2)S(C)(=O)=O)c1)S(C)(=O)=O	0	3	-1	14	/	/
Cc1nc2ccc(F)cc2cc1C(=O)Nc1ccc(Cl)c(Cl)c1	4	12	22*	7	24*	32*
Cn1c(C(=O)Nc2ccc(Cl)cc2)cc2cc(Cl)ccc21	0	3	14*	-12	9.2*	16*
COc1ccc(C2Nc3cccc4cccc(c34)N2)cc1	5	-10	-7	-23	/	/
O=C(NC(=S)Nc1ccccc1N1CCOCC1)c1sc2ccccc2c1Cl	3	2	-1	-13	/	/
SMILES	NR2E3 ag-1	Rev-erbA mod	PG9 binder	NR2E3 ag-2	PG9 binder conf	PGV04 counter
COc1cc(CNCc2cccnc2)ccc1OCC(=O)NC1CCCCC1	1	-2	1	-13	/	/
Cc1cc(=O)oc2cc(OC(C)C(=O)Nc3ccc(C(N)=O)cc3)ccc12 (centres undefined)	3	-2	2	7	/	/
COc1ccc2c(Cl)c(C(=O)NN)sc2c1	0	0	-2	-4	/	/
CC(=O)c1ccc(NC(=O)CCc2nc3sc4c(c3c(=O)[nH]2)CCCC4)cc1	-14	12	11*	10	23*	33*
CCOC(=O)N(C)C[C@H]1OCc2cn(nn2)CCCC(=O)N([C@H](C)CO)C[C@@H]1C	/	1	-1	-15	/	/
CCc1nnc(NC(=O)c2ccc(OCc3c(C)noc3C)c(OC)c2)s1	2	-4	-2	9	/	/
O=C(CCc1nc2sc3c(c2c(=O)[nH]1)CCCC3)NCCOc1ccccc1	-2	-4	24*	-27	24*	47*
CCCCn1c(N)c(N(CCOC)C(=O)c2ccc3c(c2)C(=O)N(c2ccccc2C)C3=O)c(=O)[nH]c1=O	-1	4	0	-43	/	/
COc1cccc(C2NC(=S)N(Cc3ccc(F)cc3)C(C)=C2C(C)=O)c1 (centres undefined)	/	2	-1	/	/	/
C=CCNC(=O)c1cc(-c2ccc(Br)cc2)on1	4	4	9.4*	-72	25*	28*
Cc1nc2ccc(F)cc2cc1C(=O)NCc1ccco1	-2	-3	-2	-26	/	/
NS(=O)(=O)c1cccc(NC(=O)c2ccc(NS(=O)(=O)c3cccc([N+](=O)[O-])c3)cc2)c1	/	1	0	-3	/	/
CCN(c1ccccc1)S(=O)(=O)c1ccc2[nH]cc(C(=O)N3CCOCC3)c(=O)c2c1	2	-6	9.1*	7	8	9.9*
CC1CCCC(NC(=O)COC(=O)c2ccccc2Sc2ccccc2C#N)C1C (centres undefined)	5	21	12*	-20	29*	48*
CC(C#N)(NC(=O)CN1CCN(S(=O)(=O)c2ccccc2Cl)CC1)C1CC1 (centres undefined)	1	5	-1	-30	/	/
O=C1OC(c2ccccc2)(c2ccc(O)cc2)c2ccccc21 (centres undefined)	/	-2	0	-11	/	/
COc1ccc2c(Cl)c(C(N)=O)sc2c1	-1	5	18*	-63	26*	35*
COc1ccc2c(-c3ccccc3)cc3nnnn3c2c1	4	16	9.9*	-11	10*	24*
Cc1ccc(C(=O)C2=C(O)C(=O)N(c3ncccn3)C2c2ccc(F)cc2)o1 (centres undefined)	5	6	16*	18	18*	27*

High-throughput results deposited in PubChem BioAssay by several laboratories.
